{"source": "ChEMBL document CHEMBL1148779", "about": "“Synthesis and biological evaluation of imidazoquinoxalinones, imidazole analogues of pyrroloiminoquinone marine natural products” (J Med Chem, 2007)", "key": {"[1]": {"experiment": "Toxicity in mouse at 400 mg/kg, ip", "format": "organism-based", "set-up": "dose 400 mg/kg, route intraperitoneal", "settings": "in vivo", "outline": "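Acute toxicity in mice: the drug was formulated so that 400 mg/kg IP was given in 1 mL. Single IP doses of 400, 200 and 100 mg/kg were given (1, 0.5, 0.25 mL/mouse), using the body weight and strain planned for the hollow fiber assay. Mice were followed for 14 days for morbidity (body weight loss) and mortality. If mice died, the dose was halved serially in single mice until a tolerated dose was reached.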"}, "[2]": {"experiment": "(§1) Growth inhibition of NCI60 cells", "format": "functional", "settings": "Homo sapiens; for TGI: read-out: Log TGI (converted)"}, "Homo sapiens": {"organism": "Homo sapiens", "experiment": "Inhibition of human recombinant topoisomerase 2", "outline": "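Relaxation assay with recombinant human topoisomerase II (p170), 4 units, and 0.25 µg supercoiled pRYG DNA. Buffer: 50 mM Tris pH 8.0, 120 mM KCl, 10 mM MgCl2, 0.5 mM DTT, 0.5 mM ATP. Drug was added in varying amounts for 45 min at 37 °C. Reactions were stopped with SDS and proteinase K, then extracted with chloroform/isoamyl alcohol. Products were run on a 1% agarose gel and stained with ethidium bromide. Etoposide was the positive control.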"}, "NCI60": {"system": "NCI60", "experiment": "as §1", "format": "functional", "settings": "Homo sapiens"}, "HCT-116": {"system": "HCT-116", "experiment": "Inhibition of human HCT116 cells", "format": "functional, cell-based", "outline": "(§2)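 MTT assay. HCT-116 cells were grown in McCoy's 5a with 10% FBS and 2 mM L-glutamine. A-431 cells were grown in DMEM with 10% FBS and 4 mM L-glutamine. Cells were plated at 10 000/well and dosed after 24 h. HCT-116 was tested at 0.3–100 µM and A-431 at 0.1–100 µM, for 48 h at 37 °C. MTT (final 0.3 mg/mL) was added for 3 h and formazan dissolved in DMSO. A570 was read and % cytotoxicity taken versus untreated control. Makaluvamine C at 10 µM was the positive control.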"}, "A-431": {"system": "A-431", "experiment": "Inhibition of human A431 cells", "format": "functional, cell-based", "outline": "as §2"}, "BT-549": {"system": "BT-549", "experiment": "Growth inhibition of human BT549 cells", "format": "functional"}, "MDA-MB-231": {"system": "MDA-MB-231", "experiment": "Growth inhibition of human MDA-MB-231 cells", "format": "functional"}, "MDA-MB-435": {"system": "MDA-MB-435", "experiment": "Growth inhibition of human MDA-MB-435 cells", "format": "functional"}, "MDA-N": {"system": "MDA-N", "experiment": "Growth inhibition of human MDA-N cells", "format": "functional"}}, "note": "Activity calls are given as the source filed them. The rule behind the calls is not given here."}
{"compound": "O=C1C(NCc2ccccc2)=CC2=NCCn3cnc1c32", "values": [{"measurement": "MTD", "setting": "[1]", "result": 12.5, "unit": "mg/kg"}, {"measurement": "GI50", "setting": "[2]", "result": 0.617, "unit": "µM"}, {"measurement": "LC50", "setting": "[2]", "result": 14.8, "unit": "µM"}, {"measurement": "TGI", "setting": "[2]", "result": 2.82, "unit": "µM"}]}
{"compound": "O=C1C(NCCc2c[nH]c3ccccc23)=CC2=NCCn3cnc1c32", "values": [{"measurement": "Activity", "setting": "Homo sapiens", "result": "Active"}, {"measurement": "GI50", "setting": "[2]", "result": 0.234, "unit": "µM"}, {"measurement": "LC50", "setting": "[2]", "result": 6.76, "unit": "µM"}, {"measurement": "TGI", "setting": "[2]", "result": 0.871, "unit": "µM"}]}
{"compound": "CC(=O)NC1=C(C)C(=O)c2nc(COC(C)=O)n3c2C1=NCC3", "values": [{"measurement": "Activity", "setting": "NCI60", "result": "inactive"}]}
{"compound": "COCc1nc2c3n1CCN=C3C=C(N)C2=O", "values": [{"measurement": "IC50", "setting": "HCT-116", "result": 3, "unit": "µM"}, {"measurement": "IC50", "setting": "A-431", "result": 3, "unit": "µM"}]}
{"compound": "O=C1C(NCCc2ccc(O)cc2)=CC2=NCCn3cnc1c32", "values": [{"measurement": "GI50", "setting": "[2]", "result": 2.51, "unit": "µM"}, {"measurement": "LC50", "setting": "[2]", "result": 40.7, "unit": "µM"}, {"measurement": "TGI", "setting": "[2]", "result": 14.1, "unit": "µM"}]}
{"compound": "CC(=O)NC1=C(C)C(=O)c2ncn3c2C1=NCC3", "values": [{"measurement": "GI50", "setting": "[2]", "result": 46.8, "unit": "µM"}, {"measurement": "Activity", "setting": "NCI60", "result": "inactive"}]}
{"compound": "CC(=O)NC1=C(C)C(=O)c2nc(C)n3c2C1=NCC3", "values": [{"measurement": "GI50", "setting": "BT-549", "result": "< 0.01", "unit": "µM"}, {"measurement": "GI50", "setting": "MDA-MB-231", "result": 12.9, "unit": "µM"}, {"measurement": "GI50", "setting": "MDA-MB-435", "result": 19.1, "unit": "µM"}, {"measurement": "GI50", "setting": "MDA-N", "result": 18.6, "unit": "µM"}, {"measurement": "GI50", "setting": "[2]", "result": 52.5, "unit": "µM"}, {"measurement": "TGI", "setting": "[2]", "result": 81.3, "unit": "µM"}, {"measurement": "Activity", "setting": "NCI60", "result": "inactive"}]}
{"compound": "COc1cc([C@@H]2c3cc4c(cc3[C@@H](O[C@@H]3O[C@@H]5CO[C@@H](C)O[C@H]5[C@H](O)[C@H]3O)[C@H]3COC(=O)[C@H]23)OCO4)cc(OC)c1O", "values": [{"measurement": "Activity", "setting": "Homo sapiens", "result": "Active"}]}
{"compound": "NC1=CC2=NCCn3cnc(c32)C1=O", "values": [{"measurement": "GI50", "setting": "[2]", "result": 4.57, "unit": "µM"}, {"measurement": "LC50", "setting": "[2]", "result": 35.5, "unit": "µM"}, {"measurement": "TGI", "setting": "[2]", "result": 12.3, "unit": "µM"}]}
{"compound": "O=C1C(NCCc2ccccc2)=CC2=NCCn3cnc1c32", "values": [{"measurement": "GI50", "setting": "[2]", "result": 0.166, "unit": "µM"}, {"measurement": "LC50", "setting": "[2]", "result": 5.5, "unit": "µM"}, {"measurement": "TGI", "setting": "[2]", "result": 1.07, "unit": "µM"}]}
{"compound": "O=C1C(NCCO)=CC2=NCCn3cnc1c32", "values": [{"measurement": "GI50", "setting": "[2]", "result": 1.1, "unit": "µM"}, {"measurement": "LC50", "setting": "[2]", "result": 20, "unit": "µM"}, {"measurement": "TGI", "setting": "[2]", "result": 4.27, "unit": "µM"}]}
